The text below walks through data of ChEMBL document CHEMBL1926544, “Tyrosine-based 1-(S)-[3-hydroxy-2-(phosphonomethoxy)propyl]cytosine and -adenine ((S)-HPMPC and (S)-HPMPA) prodrugs: synthesis, stability, antiviral activity, and in vivo transport studies” (J Med Chem, 2011).

Structures are written as SMILES.

What is called IC50 is the concentration at which inhibition is half-maximal. What is called half-life is the time in which the quantity being followed falls by half.

The test system of data set [1] is Plasma. Nature of the data set: Drug level in CFW Swiss-Webster mouse plasma dosed at 10 mg equivalent of (S)-9-[3-hydroxy-2-(phosphonomethoxy)propyl]adenine/kg, po by LC-MS analysis. The format is ADME, organism-based. Conditions: in vivo. A digest of the protocol: (§1)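 CFW Swiss-Webster mice, 4 weeks old, 25 g, fasted 18 h with water. Prodrug given by gavage in water at 10 mg eq (of HPMPA)/kg. Plasma by cardiac puncture at 1, 2, 3, 4 and 8 h, 5 mice per time point, one sample per mouse. Solid-phase extraction, then LC-MS (ESI positive) against internal-standard calibration curves.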

In data set [2] the test system is Plasma. Nature of the data set: Drug level in CFW Swiss-Webster mouse plasma assessed as (S)-cHPMPA levels dosed at 10 mg equivalent of (S)-9-[3-hydroxy-2-(phosphonomethoxy)propyl]adenine/kg, po by LC-MS analysis. Format: ADME, organism-based. The following applies: in vivo. A digest of the protocol: as §1
For the next data set, the system named is HFF. Nature of the data set: Cytotoxicity against HFF cells after 48 hrs by visual cytotoxicity observation assay. Conditions: hff. The format is cell-based, Homo sapiens.
The next data set has as its system Human betaherpesvirus 5. Nature of the data set: Antiviral activity against HCMV Towne infected in HFF cells incubated for 10 days by plaque reduction assay. The format is functional, organism-based. Conditions: hff. A digest of the protocol:
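Towne strain (plaque-purified P0) on HFF cells, about 100 plaques per well. Drug overlay (100 µM down to 0.03 µM), about 10 days incubation, crystal violet staining, microscopic plaques counted. IC50 from regression of % plaque reduction versus no-drug wells. Duplicate; ganciclovir as positive control.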

A further data set relates to Human alphaherpesvirus 1. Nature of the data set: Antiviral activity against HSV1 KOS infected in HFF cells incubated for 3 days by plaque reduction assay. The format is functional, organism-based. The following applies: hff. A digest of the protocol: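 HFF monolayer plaque reduction, about 100 plaques per well. Drug overlay (100 µM down to 0.03 µM), about 3 days incubation, crystal violet staining, macroscopic plaques counted. IC50 from regression of % plaque reduction relative to no-drug wells. Duplicate; acyclovir run as positive control.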
Background: Plaque reduction counts the foci of infection that form in a cell layer.

A further data set concerns Vaccinia virus. The data set can be described thus: Antiviral activity against Vaccinia virus Copenhagen infected in HFF cells incubated for 3 days by plaque reduction assay. Format: functional, organism-based, Orthopoxvirus vaccinia. Conditions: hff.
A short description of data set [3]: Antiviral activity against Cowpox virus Brighton infected in HFF cells incubated for 3 days by plaque reduction assay. The format is functional, cell-based, Cowpox virus (Brighton Red). The following applies: hff.
A short description of data set [4]: Half life in phosphate buffer at pH 6.5 at 37 degC by LC/MS analysis. The format is physicochemical.
Data set [5] is described as follows: Half life in phosphate buffer at pH 7.4 at 37 degC assessed as half life by LC/MS analysis. The format is physicochemical.
Data set [6] can be described thus: Half life in Sprague-Dawley rat intestinal homogenate at pH 6.5 by LC/MS analysis. Format: ADME, tissue-based, Intestine. A digest of the protocol: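 Compound stock (1 mg/ml, 400 µL) mixed with 260 µL buffer and 140 µL homogenate, 37 °C. Samples taken over time, quenched with methanol, centrifuged, supernatant analysed by LC-MS (C18, acetonitrile gradient in ammonium acetate pH 5.5). Run separately for each phosphorus diastereomer.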

Take `CC(C)CNC(=O)[C@@H](N)Cc1ccc(OP2(=O)CO[C@@H](Cn3cnc4c(N)ncnc43)CO2)cc1.Cl` (mixture of isomers; form 2): the values for the Drug uptake in the data set on Plasma [1] and with Plasma [2] were 20% and 80%, respectively. Besides, the concentration for half-maximal inhibition (IC50) in the data set with HFF is 100000 nM; in the data set on Human betaherpesvirus 5, 1300 nM; in the data set on Human alphaherpesvirus 1 it was 35000 nM; in the data set with Vaccinia virus, 1500 nM; in [3], 2000 nM.

For `COC(=O)[C@@H](N)Cc1ccc(O[P@]2(=O)CO[C@@H](Cn3ccc(N)nc3=O)CO2)cc1`, the half-life in [4] is 0.933 h; in data set [5] it was 0.317 h; in [6], < 0.5 h.

Regarding `COC(=O)[C@@H](N)Cc1ccc(O[P@@]2(=O)CO[C@@H](Cn3ccc(N)nc3=O)CO2)cc1`, the half-life in data set [4] was 4.27 h; in [5], 2.02 h; in data set [6], < 0.5 h.

Take `CC(C)(C)NC(=O)[C@H](N)Cc1ccc(O[P@]2(=O)CO[C@@H](Cn3ccc(N)nc3=O)CO2)cc1`: the half-life came out at 3.5 h in data set [4], 1 h in [5] and 3.85 h in [6].

With `COC(=O)[C@H](N)Cc1ccc(O[P@@]2(=O)CO[C@@H](Cn3ccc(N)nc3=O)CO2)cc1`, the results for the half-life in [4], in [5] and in data set [6] were 6.42 h, 2.1 h and 3.5 h, respectively.

As to `CC(C)OC(=O)[C@@H](N)Cc1ccc(O[P@@]2(=O)CO[C@@H](Cn3ccc(N)nc3=O)CO2)cc1`, the figures for the half-life in [4], in [5] and in data set [6] were 12.8 h, 3.98 h and < 0.5 h, respectively.
